According to ChEMBL document CHEMBL4038284, “Synthesis of novel quinoline-based 4,5-dihydro-1H-pyrazoles as potential anticancer, antifungal, antibacterial and antiprotozoal agents” (Eur J Med Chem, 2017):
Values after ≈ are worked out from the molar mass of the structure shown. Active and inactive are the calls of the source. The rule behind the calls is not given here.

Legend:
[1] = tested on: Cryptococcus neoformans; assay: Antifungal activity against Cryptococcus neoformans ATCC 32264 incubated for 48 hrs under dark condition by broth microdilution method; type: functional; conditions: ATCC 32264, 48 h
In short: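 CLSI M27-A3 broth microdilution in RPMI-1640, DMSO ≤1%, compounds at 250-0.98 µg/mL final. Inoculum 1-5 × 10^3 CFU/mL. Incubated 48 h at 30 °C in a moist dark chamber, read at OD405. MIC80 and MIC50 taken from % inhibition dose-response curves (mean ± SEM, triplicate). Amphotericin B was the positive control.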

[2] = tested on: Neisseria gonorrhoeae; assay: Antibacterial activity against beta lactamase positive Neisseria gonorrhoeae ATCC 31426 by oxidase test; type: functional
In short: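 Agar dilution MIC on GC agar with 1% isovitalex containing increasing compound concentrations. Plates inoculated with about 1×10^4 CFU (5 µL). MIC is the lowest concentration that inhibited growth, with growth confirmed by oxidase test. Run in duplicate, repeated at least three times.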

[3] = tested on: K562; assay: Growth inhibition of human K562 cells at 10 uM incubated for 48 hrs by sulforhodamine B assay; type: functional, cell-based
In short: (§1)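 NCI 60-line panel, single 10 μM dose. Cells were grown in RPMI-1640 with 5% FBS and 2 mM L-glutamine and pre-incubated 24 h before compound addition (DMSO stock). Exposure was 48 h at 37 °C, 5% CO2. Cells were fixed with cold TCA (10% final), stained with 0.4% SRB, bound dye dissolved in 10 mM Tris base, A515 read. Growth was taken relative to time-zero and untreated control plates.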

[4] = tested on: SR; assay: Growth inhibition of human SR cells at 10 uM incubated for 48 hrs by sulforhodamine B assay; type: functional, cell-based
In short: (§2)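 NCI-60 single-dose screen at 10 µM for 48 h. Cells were grown in RPMI-1640 with 5% FBS and 2 mM L-glutamine and preincubated 24 h before compound. Time-zero plates were TCA-fixed at compound addition. After exposure, cells were TCA-fixed, stained with SRB and read at 515 nm. Percentage growth was calculated against time-zero and untreated-control absorbances.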

[5] = tested on: MOLT-4; assay: Growth inhibition of human MOLT4 cells at 10 uM incubated for 48 hrs by sulforhodamine B assay; type: functional, cell-based; in short: as §1
[6] = tested on: MDA-MB-468; assay: Growth inhibition of human MDA-MB-468 cells at 10 uM incubated for 48 hrs by sulforhodamine B assay; type: functional, cell-based; in short: as §1
[7] = tested on: Candida albicans; assay: Growth inhibition of Candida albicans ATCC 10231 at 250 ug/ml incubated for 48 hrs under dark condition by broth microdilution method relative to control; type: functional; conditions: ATCC 10231, 48 h, read-out: GI
In short: (§3)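 CLSI M27-A3 broth microdilution in RPMI-1640, DMSO ≤1%. Inoculum 1-5 × 10^3 CFU/mL. Incubated 48 h at 30 °C, dark. % inhibition = 100 − (OD405 test − sterility control)/(OD405 growth control − sterility control), with growth and sterility control wells. Triplicate.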

[8] = tested on: Candida albicans; assay: Growth inhibition of Candida albicans ATCC 10231 at 7.8 ug/ml incubated for 48 hrs under dark condition by broth microdilution method relative to control; type: functional; conditions: ATCC 10231, 48 h, read-out: GI; in short: as §3
[9] = tested on: Cryptococcus neoformans; assay: Growth inhibition of Cryptococcus neoformans ATCC 32264 at 125 ug/ml incubated for 48 hrs under dark condition by broth microdilution method relative to control; type: functional; conditions: ATCC 32264, 48 h, read-out: GI; in short: as §3
[10] = tested on: OVCAR-4; assay: Growth inhibition of human OVCAR4 cells at 10 uM incubated for 48 hrs by sulforhodamine B assay; type: functional, cell-based; in short: as §1
[11] = tested on: Klebsiella pneumoniae; assay: Antibacterial activity against carbapenemase positive Klebsiella pneumoniae BAA 1705 after 24 hrs by resazurin dye based microdilution assay; type: functional; conditions: BAA 1705, 24 h
In short: (§4)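 MIC taken as the lowest concentration giving visible inhibition and/or by resazurin (1 mg/mL). Gentamicin was the control. Run in duplicate, repeated at least three times.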

[12] = tested on: ACHN; assay: Growth inhibition of human ACHN cells at 10 uM incubated for 48 hrs by sulforhodamine B assay; type: functional, cell-based
In short: (§5)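 NCI 60-cell-line screen at a single 10 µM dose. Cells in RPMI-1640 with 5% FBS and 2 mM L-glutamine, pre-incubated 24 h, then treated for 48 h at 37 °C. TCA fixation, sulforhodamine B staining, absorbance at 515 nm. Percentage growth calculated against time-zero and untreated controls.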

[13] = tested on: OVCAR-3; assay: Growth inhibition of human OVCAR3 cells at 10 uM incubated for 48 hrs by sulforhodamine B assay; type: functional, cell-based; in short: as §1
[14] = tested on: SF-539; assay: Growth inhibition of human SF539 cells at 10 uM incubated for 48 hrs by sulforhodamine B assay; type: functional, cell-based; in short: as §1
[15] = tested on: RXF 393; assay: Growth inhibition of human RXF393 cells at 10 uM incubated for 48 hrs by sulforhodamine B assay; type: functional, cell-based; in short: as §1
[16] = tested on: UACC-257; assay: Growth inhibition of human UACC257 cells at 10 uM incubated for 48 hrs by sulforhodamine B assay; type: functional, cell-based; in short: as §2
[17] = tested on: Hs-578T; assay: Growth inhibition of human Hs578T cells at 10 uM incubated for 48 hrs by sulforhodamine B assay; type: functional, cell-based; in short: as §1
[18] = tested on: BT-549; assay: Growth inhibition of human BT549 cells at 10 uM incubated for 48 hrs by sulforhodamine B assay; type: functional, cell-based; in short: as §5
[19] = tested on: HCC 2998; assay: Growth inhibition of human HCC2998 cells at 10 uM incubated for 48 hrs by sulforhodamine B assay; type: functional, cell-based; in short: as §5
[20] = tested on: 786-0; assay: Growth inhibition of human 786-0 cells at 10 uM incubated for 48 hrs by sulforhodamine B assay; type: functional, cell-based; in short: as §5
[21] = tested on: HOP-62; assay: Growth inhibition of human HOP62 cells at 10 uM incubated for 48 hrs by sulforhodamine B assay; type: functional, cell-based; in short: as §5
[22] = tested on: Cryptococcus neoformans; assay: Growth inhibition of Cryptococcus neoformans ATCC 32264 at 3.4 ug/ml incubated for 48 hrs under dark condition by broth microdilution method relative to control; type: functional; conditions: ATCC 32264, 48 h, read-out: GI
[23] = tested on: Cryptococcus neoformans; assay: Growth inhibition of Cryptococcus neoformans ATCC 32264 at 250 ug/ml incubated for 48 hrs under dark condition by broth microdilution method relative to control; type: functional; conditions: ATCC 32264, 48 h, read-out: GI; in short: as §3
[24] = tested on: HCT-116; assay: Growth inhibition of human HCT116 cells at 10 uM incubated for 48 hrs by sulforhodamine B assay; type: functional, cell-based; in short: as §5
[25] = tested on: Klebsiella pneumoniae; assay: Antibacterial activity against ESBL positive Klebsiella pneumoniae ATCC 700603 after 24 hrs by resazurin dye based microdilution assay; type: functional; conditions: Klebsiella pneumoniae, 700603, 24 h; in short: as §4
[26] = tested on: NCI-H522; assay: Growth inhibition of human NCI-H522 cells at 10 uM incubated for 48 hrs by sulforhodamine B assay; type: functional, cell-based; in short: as §1
[27] = tested on: CAKI-1; assay: Growth inhibition of human Caki1 cells at 10 uM incubated for 48 hrs by sulforhodamine B assay; type: functional, cell-based; in short: as §5
[28] = tested on: UACC-62; assay: Growth inhibition of human UACC62 cells at 10 uM incubated for 48 hrs by sulforhodamine B assay; type: functional, cell-based; in short: as §2
[29] = tested on: Leishmania panamensis; assay: Antileshmanial activity against EpiR/GFP fused Leishmania panamensis MHOM/CO/87/UA140 intracellular amastigotes infected in human […] cells after 72 hrs by flow cytometric method; type: functional, cell-based; conditions: MHOM/CO/87/UA140, 72 h
In short: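 PMA-treated U-937 cells (3 × 10^5 cells/mL) infected with stationary-phase GFP L. panamensis promastigotes (15:1), 3 h at 34 °C, then washed. After 24 h, compounds added at 50, 12.5, 3.125 and 0.78 µg/mL for 72 h at 37 °C. EC50 by Probit; triplicate, two experiments.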

Row | Compound | MIC50 [1] [µg/mL] | MIC80 [1] [µg/mL] | MIC [2] [µg/mL] | growth inhibition (GI) [3] | growth inhibition (GI) [4] | growth inhibition (GI) [5] | growth inhibition (GI) [6] | inhibition of growth at 250 µg/mL [7] [%] | inhibition of growth at 7.8 µg/mL [8] [%] | inhibition of growth at 125 µg/mL [9] [%] | growth inhibition (GI) [10] | MIC [11] [µg/mL] | growth inhibition (GI) [12] | growth inhibition (GI) [13] | growth inhibition (GI) [14] | growth inhibition (GI) [15] | growth inhibition (GI) [16] | growth inhibition (GI) [17] | growth inhibition (GI) [18] | growth inhibition (GI) [19] | also measured
1 | COc1ccc(C2=NN(c3ccc(Cl)cc3)C(c3cccc(Nc4ccnc5cc(Cl)ccc45)c3)C2)cc1 (stereo not given) | 250 (≈ 463 µM) | ≥ 250 | > 1000 | inactive | inactive | inactive | inactive | 3.08 | 0 | 26.7 | inactive | > 1000 | inactive | inactive | inactive | inactive | inactive | inactive | inactive | inactive | growth inhibition (GI) [20]: inactive; growth inhibition (GI) [21]: inactive; inhibition of growth at 3.4 µg/mL [22]: 7.99%; inhibition of growth at 250 µg/mL [23]: 58.2%; growth inhibition (GI) [24]: inactive; MIC [25]: > 1000 µg/mL; growth inhibition (GI) [26]: inactive; growth inhibition (GI) [27]: inactive; growth inhibition (GI) [28]: inactive; EC50 [29]: 27.7 µg/mL (≈ 51.4 µM)
2 | Clc1ccc(C2=NN(c3ccc(Cl)cc3)C(c3cccc(Nc4ccnc5cc(Cl)ccc45)c3)C2)cc1 (stereo not given) | 250 (≈ 460 µM) | ≥ 250 | > 1000 | inactive | inactive | inactive | inactive | 40.4 | 2.96 | 46 | inactive | > 1000 | inactive | inactive | inactive | inactive | inactive | inactive | inactive | inactive | growth inhibition (GI) [20]: inactive; growth inhibition (GI) [21]: inactive; inhibition of growth at 3.4 µg/mL [22]: 17.4%; inhibition of growth at 250 µg/mL [23]: 53%; growth inhibition (GI) [24]: inactive; MIC [25]: > 1000 µg/mL; growth inhibition (GI) [26]: inactive; growth inhibition (GI) [27]: inactive; growth inhibition (GI) [28]: inactive; EC50 [29]: 91.4 µg/mL (≈ 168 µM)
3 | Clc1ccc(C2=NN(c3ccccc3)C(c3cccc(Nc4ccnc5cc(Cl)ccc45)c3)C2)cc1 (stereo not given) | ≥ 250 | ≥ 250 | > 1000 | inactive | inactive | inactive | inactive | 19.8 | 3.8 | 14.6 | inactive | > 1000 | inactive | inactive | inactive | inactive | inactive | inactive | inactive | inactive | growth inhibition (GI) [20]: inactive; growth inhibition (GI) [21]: inactive; inhibition of growth at 3.4 µg/mL [22]: 0%; inhibition of growth at 250 µg/mL [23]: 19.8%; growth inhibition (GI) [24]: inactive; MIC [25]: > 1000 µg/mL; growth inhibition (GI) [26]: inactive; growth inhibition (GI) [27]: inactive; growth inhibition (GI) [28]: inactive; EC50 [29]: 11.7 µg/mL (≈ 22.9 µM)
